According to the EternaBench riboswitch data:

System: MS2 coat protein
Assay: apparent Kd, MS2 coat protein; higher = weaker binding; RNA-MaP array; FMN 200 µM where present
In short: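 Apparent Kd: the median of filtered binding-curve fits from single clusters. Designs were transcribed on Illumina sequencing-chip clusters by stalled E. coli RNA polymerase and titrated with SNAP-549-labelled MS2 coat protein from 0.7 or 1.5 nM, doubling to 3 µM, in 100 mM Tris-HCl pH 7.5, 80 mM KCl, 4 mM MgCl2, BSA, DTT, yeast tRNA and Tween-20. Each series ran without and then with constant ligand, and green signal was normalised to red-channel RNA signal and control-cluster median Fmax.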

[1] = designed as: OFF switch for flavin mononucleotide, no ligand
[2] = ligand present: flavin mononucleotide, designed as: OFF switch for flavin mononucleotide
[3] = designed as: ON switch for flavin mononucleotide, no ligand
[4] = ligand present: flavin mononucleotide, designed as: ON switch for flavin mononucleotide

| Sequence | apparent Kd [1] | apparent Kd [2] | apparent Kd [3] | apparent Kd [4] |
| --- | --- | --- | --- | --- |
| UAUGUUGUUGUGAGGAUAUACUUAGUUUGACCGUAGUAGAAGGCACAUGAGGAUCACCCAUGUAGAUGUUUGGU | 15.8 nM | 29.5 nM | – | – |
| UAUUAAUACGAAGGAUAUGGUUACAUGAGGAUCACCCAUGUAUGUAUAUUGAUCUAGAUAUUUAACCAGAAGGUCGGGAGUAAA | 39 nM | 38.2 nM | – | – |
| UAUUAAUACGAAGGAUAUGGUUACAUGAGGAUCACCCAUGUAUGUAUAUUGAUCUAGAUUUUUAACCAGAAGGUCGUGAGUAAA | 34.9 nM | 59 nM | – | – |
| UAUUAGCUAGGAUAUACAUGAGGAUCACCCAUGUCACGGGUCAACUUGUCCUAUGCGUGUAGAAGGAGCGACCC | 17.7 nM | 21.7 nM | – | – |
| UAUUAGCUAGGAUAUACAUGAGGAUCACCCAUGUCACGGGUCCACUUGUCCUAUGCGUGUAGAAGGAGCGACCC | 22.4 nM | 25.8 nM | – | – |
| UAUUCACAUGAGGAUCACCCAUGUAGAAGGCCGAGCCUGGCCACGGUUACAAGCCGUGGAGAGCCGGAGGAUAUACAGCUGGUG | 140 nM | 27.8 nM | – | – |
| UAUUUGUCAGGAUAUGAGUCGUAGAACAAUAGUACUACGUCUCAGAAGGGACAUGAGGAUCACCCAUGUGCCUC | 25.5 nM | 217 nM | – | – |
| UAUUUUGAAGUAGGAUAUCAACACACAUGAGGAUCACCCAUGUUAGAUGUGGAUGUUGUAUGUUAUGAGAAGGACUUCGAUUCG | 20.6 nM | 76.4 nM | – | – |
| UAUUUUUAUGUAAGGAUAUGGGUUUGGUUGCGGGCUUAGAAGGUACAUGAGGAUCACCCAUGUAUUUUGUGCGU | 16.9 nM | 18.3 nM | – | – |
| UCAAGAAGGCAGAAGGGUCCUCACAUGAGGAUCACCCAUGUAGAUAUGGAUAGGAUAUGUCUAGAGAAGUGUUGCUCUAAGGGU | – | – | 1050 nM | 159 nM |
| UCAAGUAUGUAGGAUAUCGAUGUCUACGGACAUCGAGAAGGACGUACAUGAGGAUCACCCAUGUAACUUGCAUG | 464 nM | 188 nM | – | – |
| UCACAGUGUCGUUAUCCGUAGCGAACAUGAGGAUCACCCAUGUAGGAUAUGUUAUUAAACUAAUAACAGAAGGACGUUGGUCUC | 83.2 nM | 530 nM | – | – |
| UCACGGCUCGGAGGAUAUGACACAUGAGGAUCACCCAUGUGUGUAAGCCAAUAAACCUACAAAUGUCAGAAGGCCGCGCCUCAU | 15.3 nM | 14.7 nM | – | – |
| UCACGGGACUAAGGAUAUAUGAGUACCAUUUACAUAGAAGGUAGAAUGUUAGAUCAUAAACUAAACAUGAGGAUCACCCAUGUU | 19.4 nM | 18.6 nM | – | – |
| UCACGGGACUAAGGAUAUAUGUGUACCAUUUUCAUAGAAGGUAGAAUGUUUGAUCAUAAACUAAACAUGAGGAUCACCCAUGUU | 27 nM | 25.1 nM | – | – |
| UCACGGGAUUGAGGAUAUAUAUUAAUUUUUACAAUAGAAGGCAAAUUGUUAGUUUUUUCACUUUACAUGAGGAUCACCCAUGUU | 26.2 nM | 24 nM | – | – |
| UCACGGUAUGUAGGAUAUGCAUAGCAUUGCUAUGCAGAAGGACAUGAGGAUCACCCAUGUAUGUAUUCCAUACUAAUCCCGUGC | 6.01 nM | 6.03 nM | – | – |
| UCACUUCGUGAGGAUAUGCAAGGACUAUGACUGGUAGAAGGCACGACAUGAGGAUCACCCAUGUCUGUGGGUCC | 17 nM | 18.3 nM | – | – |
| UCAGGCUUCGAGAAGGACAUGAAUCGUAGCAUUGCUACGAUCAAAGAUACAUGAGGAUCACCCAUGUAGGAUAUCGGAGUCUGC | 5.75 nM | 7.63 nM | – | – |
| UCAGGCUUCGAGAAGGACAUGAAUCGUAGCAUUGCUACGAUCAUUGAUACAUGAGGAUCACCCAUGUAGGAUAUCGGAGUCUGC | 5.99 nM | 6.75 nM | – | – |
| UCAGGCUUCGAGAAGGACAUGAGGAUCACCCAUGUUAAUUAGAAGCAGCCGUGAGGCUGCAUCAUGUAGGAUAUCGGAGUCUGC | 7.16 nM | 24.8 nM | – | – |
| UCAGUAGAGUGAGGAUAUACGAAAGGCGAUCCAUACAUGAGGAUCACCCAUGUAGAAGGCACUCUACUGUAAGUCGGAAACGAC | 173 nM | 12.3 nM | – | – |
| UCAUAUAUACAAGGAUAUCAAUGAUUUAUAGAUCCUACAUGAGGAUCACCCAUGUUUUUAUAUUUUGAGAAGGUGUAGUGUCUU | – | – | 214 nM | 333 nM |
| UCAUGGUAGCAGGAUAUGCUAUUUAUUUUUUAUGCAGAAGGGCUUACAUGAGGAUCACCCAUGUGUUAGGUUUA | 113 nM | 25.2 nM | – | – |
| UCAUUUCUGAAAGGAUAUUAAUUCAUGACGAUACAUGAGGAUCACCCAUGUUAAGAAGGUUCAAAUACAAAUAAUGCAUUGUUC | 13.2 nM | 11.1 nM | – | – |
| UCAUUUCUGUAAGGAUAUUAAAACAUGACGAUACAUGAGGAUCACCCAUGUUAAGAAGGUACAAAUACAUAUAAUGCAAUGUUC | 15.7 nM | 14.8 nM | – | – |
| UCAUUUCUGUAAGGAUAUUUAAACAUGACGAUACAUGAGGAUCACCCAUGUAAAGAAGGUACAAAUACAUAUAAUGCAAUGUUC | 7.55 nM | 7.39 nM | – | – |
| UCCACGUGUGCAGGAUAUCCCACGAGCGCAACAUGAGGAUCACCCAUGUACCUGAGUCUCGGAACGGAGAAGGGUACAUGUUAA | – | – | 340 nM | 45.2 nM |

| Sequence | apparent Kd [1] | apparent Kd [2] | apparent Kd [3] | apparent Kd [4] |
| --- | --- | --- | --- | --- |
| UCCGUGUGAGGAUAUUACGCUGUUCGGGAAACGCUCAUAGGUAAGAAGGCACAUGAGGAUCACCCAUGUCCAUA | 23.7 nM | 54.8 nM | – | – |
| UCCUCGAUGUAGAAGGCCGCGUCCGGCUCACGCGGAGGAUAUACAUGAGGAUCACCCAUGUGUCUGUGCCUUAUAUGGUACGGA | 111 nM | 10.5 nM | – | – |
| UCCUCGAUGUAGAAGGCCGCGUCCGGCUCACGCGGAGGAUAUACAUGAGGAUCACCCAUGUGUUUGUGGCUAAUAUGGUACGAA | 159 nM | 18.2 nM | – | – |
| UCCUCGUCAGGAUAUCCACGGAAUAGCGGGAUACCGAGCGUGGAGAAGGGACAUGAGGAUCACCCAUGUAAAAU | 29.4 nM | 61.2 nM | – | – |
| UCCUGAUCGAGAGGUAGGAGUGGUAGAAGGCGACCGGUGCCAGAUGACAUGAGGAUCACCCAUGUCGAGGAUAUACCACUGAAU | 7.04 nM | 12.1 nM | – | – |
| UCCUUGUCCUGAGGAUAUCCGAGGUUCCCAAAAGGAGAAGGCAGGACAUGAGGAUCACCCAUGUACCCAGAAAACGUGCAGAGU | 122 nM | 25 nM | – | – |
| UCCUUGUCCUGAGGAUAUCCGUGGUUCCCGAAAGGAGAAGGCAGGACAUGAGGAUCACCCAUGUACCCAGAAAACGUGCAGAGU | 163 nM | 273 nM | – | – |
| UCGAGUGGUUAGGAUAUCAUUGGUGCAUAUCAUUGAGAAGGAACUACAUGAGGAUCACCCAUGUGGCAGUGAUA | 28.2 nM | 126 nM | – | – |
| UCGAUUAUACAAGGAUAUCAAUUGUAAUUGAGACUUACAUGAGGAUCACCCAUGUUAAUAUUUUUUGAGAAGGUGUAUUUUCAG | – | – | 47.3 nM | 26.8 nM |
| UCGCCUUAGUAAGGAUAUCACAUGAGGAUCACCCAUGUGGGCGUGACACGGUGAGAAGGUACGCGGCGAAGGUGCCAAGGCAUC | 387 nM | 44 nM | – | – |
| UCGCGGGAGCAGAAGGGACAGGCCUAUUGUCGUGAGGUCUGCACUUAACAUGAGGAUCACCCAUGUCAGGAUAUGCCCACGCGA | 4.8 nM | 4.94 nM | – | – |
| UCGCGGGUGCAGAAGGGAUAGGCCUAUUGUCGUGGAGUCUAAACUUAACAUGAGGAUCACCCAUGUCAGGAUAUGCCCACGCGA | 9.17 nM | 10.2 nM | – | – |
| UCGCUCCGUGUAGGAUAUCGCCGUUCUAUUCGGCGAGAAGGACAUGAGGAUCACCCAUGUAUGUUAUUAUCACGCGUGGCGCAA | 16 nM | 19.1 nM | – | – |
| UCGCUGCGAGGAUAUACAUGAGGAUCACCCAUGUACGGGUCCGGGUCUUUGUCUAUUGGUAGAAGGCGCAGUGA | 55.7 nM | 175 nM | – | – |
| UCGGAAUUCAAGAAGGACAUGAGGAUCACCCAUGUAGGAUAUUGACCCGAAUUGUGGGUUUUGCUGAUGCACUUCCCGAGGACA | – | – | 147 nM | 11.6 nM |
| UCGUACAUUCGAGGAUAUCGGUGAUUAAUAAUACGAGAAGGCGAUUUAAGGCAUAAAGCCUUAGACAUGAGGAUCACCCAUGUA | – | – | 107 nM | 70.5 nM |
| UCGUACUAGGGAGGAUAUGGGAAGAUACAUGAGGAUCACCCAUGUUUAAGAAUGCCGAGAGGCAACUAGAAGGCCCUAGUACCU | – | – | 391 nM | 19.1 nM |
| UCGUAUACACAAGGAUAUCGAUGGCUUGUAGAUCCUACAUGAGGAUCACCCAUGUUUUUAUAUUGUGAGAAGGUGUAGUGUCGU | – | – | 1320 nM | 1210 nM |
| UCGUGCCGGGUUACGAUCGACCCACAUGAGGAUCACCCAUGUAGAAGGACCAGCGUCGGCCCUUGGUAGGAUAUACAUGAAAUC | 106 nM | 135 nM | – | – |
| UCUACAUAAAUUCAUCAAUACAGAAAGGAUAUGAGAUACAUGAGGAUCACCCAUGUGCAUGGGAAUUAGAAGGUUCAAUUAACU | 98.5 nM | 67.2 nM | – | – |
| UCUAGACAUGAGGAUCACCCAUGUGAGGAUAUGAUGCGAUCGUCGAAAGACGAUAGCAUCAGAAGGCACGUAUG | 65.1 nM | 113 nM | – | – |
| UCUCAGUGAGGAUAUGCCAGGGACUAAUUCGUCCACCCGUCGCAGAAGGCACAUGAGGAUCACCCAUGUGGAUG | 109 nM | 54.5 nM | – | – |
| UCUCUUCUGUAGAAGGCCCAACUUGUGAAGGCAACGAUGCUAUAGAAGUAGGGAGGAUAUACAUGAGGAUCACCCAUGUAGGAA | 9.28 nM | 13.4 nM | – | – |
| UCUCUUCUGUAGAAGGCCCGACUUGUGAAGACAACAAUGCUAUAGAAGUAGGGAGGAUAUACAUGAGGAUCACCCAUGUAGGAA | 11.6 nM | 29.3 nM | – | – |
| UCUGCUCGAGGAUAUACAUGAGGAUCACCCAUGUAACCCAGAAGCAUGGCCUCAGGAUGUAGAAGGCGACGCUA | 17.3 nM | 37.5 nM | – | – |
| UCUGGUCGAGGAUAUACAUAACGUGCUUCGGCACGAGAUCUACAUGAGGAUCACCCAUGUAGAAGGCGACCAGA | 16.7 nM | 46.7 nM | – | – |
| UCUUACGGAGGAUAUACAUGAGGAUCACCCAUGUAUGGUACGUUGGCUCUACCUUAUAGUAGAAGGCCGGAAGG | 37 nM | 233 nM | – | – |
